Active and inactive are the calls of the source. The rule behind the calls is not given here.
What was measured:
Mus musculus [1] = assay: Anticonvulsant activity in Kunming mouse assessed as protection against MES-induced seizures at 30 mg/kg, ip after 0.5 hrs by MES test; assay type: functional, organism-based; parameters: dose 30 mg/kg
Method in brief: (§1)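 KunMing mice (18-22 g), compounds in DMSO given i.p. at 30 and 100 mg/kg, 3 animals per dose. Examined 0.5 h after dosing; current applied 0.2 s through corneal electrodes. Protection scored as abolition of hind-leg tonic maximal extension; reported as animals protected/animals tested.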

Mus musculus [2] = assay: Protective index, ratio of intraperitoneal neurotoxic TD50 against Kunming mouse by rotarod test to intraperitoneal anticonvulsant ED50 in Kunming mouse by MES test
Method in brief: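 Protective index is TD50/ED50. Both come from i.p. dosing in KunMing mice: ED50 from protection of hind-leg tonic extension in the 0.5 h MES test, TD50 from failure to stay 1 min on the 10 rpm rotarod.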

Mus musculus [3] = assay: Anticonvulsant activity in ip dosed Kunming mouse assessed as protection against MES-induced seizures after 0.5 hrs by MES test; assay type: functional
Method in brief: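 KunMing mice (18-22 g) dosed i.p., compounds dissolved in DMSO; corneal-electrode shock (0.2 s) 30 min after administration. Endpoint is abolition of hind-leg tonic extension. ED50 is the dose protecting 50% of animals, given with 95% confidence intervals.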

[4] = Toxicity in ip dosed Kunming mouse assessed as inability of animal to maintain equilibrium on rod for at least 1 min in each trial by rotarod test; assay type: organism-based; conditions: in vivo
Method in brief: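 Mice pre-trained on a rotarod (3.2 cm diameter, 10 rpm), then dosed i.p. Neurotoxicity scored as failure to keep balance on the rod for at least 1 min in each trial. TD50 is the dose giving minimal neurotoxicity in 50% of animals.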

Mus musculus [5] = assay: Anticonvulsant activity in Kunming mouse assessed as protection against MES-induced seizures at 100 mg/kg, ip after 0.5 hrs by MES test; assay type: functional, organism-based; parameters: dose 100 mg/kg; method in brief: as §1
Mus musculus [6] = assay: Anticonvulsant activity in Kunming mouse assessed as protection against sc-PTZ-induced mortality 50 mg/kg, sc administered 30 mins before PTZ injection; assay type: functional; conditions: route subcutaneous
Method in brief: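 KunMing mice (18–22 g), 10 per group, given test agent dissolved in DMSO. Thirty minutes later, PTZ 85 mg/kg in saline was injected s.c. Animals were held in individual cages and watched for 0.5 h. Clonic seizures, tonic seizures and deaths were counted, and mortality was expressed as % inhibition.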

[7] = Toxicity in orally dosed Kunming mouse assessed as inability of animal to maintain equilibrium on rod for at least 1 min in each trial by rotarod test; assay type: organism-based; conditions: in vivo, po
Method in brief: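 Rotarod test (3.2 cm rod, 10 rpm) in trained mice after oral dosing in 0.5% methylcellulose, tested at the 1.5 h time of peak effect. Toxicity is failure to stay on the rod for at least 1 min per trial. TD50 is the median dose for minimal neurotoxicity.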

Mus musculus [8] = assay: Anticonvulsant activity in orally dosed Kunming mouse assessed as protection against MES-induced seizures after 1.5 hrs by MES test; conditions: po
Mus musculus [9] = assay: Anticonvulsant activity in Kunming mouse assessed as protection against sc-PTZ-induced tonic seizures 50 mg/kg, sc administered 30 mins before PTZ injection; assay type: functional; conditions: route subcutaneous
Method in brief: (§2)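 Mice, 10 per group, dosed at 50 mg/kg. PTZ 85 mg/kg in saline given s.c. 30 min later. Animals housed individually and watched for 0.5 h. Clonic seizures, tonic seizures (usually maximal hind-leg extension) and deaths counted as percent inhibition.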

Mus musculus [10] = assay: Anticonvulsant activity in Kunming mouse assessed as protection against sc-PTZ-induced clonic seizures 50 mg/kg, sc administered 30 mins before PTZ injection; assay type: functional; conditions: route subcutaneous; method in brief: as §2
Mus musculus [11] = species: Mus musculus; assay: Protective index, ratio of oral neurotoxic TD50 against Kunming mouse by rotarod test to oral anticonvulsant ED50 in Kunming mouse by MES test
Mus musculus [12] = assay: Anticonvulsant activity in orally dosed Kunming mouse assessed as time of peak effect for protection against MES-induced seizures […] by MES test; assay type: functional

Row | SMILES | Activity (Mus musculus [1]) | Ratio TD50/ED50 (Mus musculus [2]) | ED50 (Mus musculus [3]) [mg/kg] | TD50 at 1 min [4] [mg/kg] | Activity (Mus musculus [5]) | also measured
1 | CCCCCCCCn1cnc2c(-n3cncn3)ncnc21 | Active | 7.4 | 33.2 | 247 | Active | 
2 | CCCCn1cnc2c1ncn1cnnc21 | inactive |  |  |  | inactive | 
3 | c1ccc(Cn2cnc3c(-n4cncn4)ncnc32)cc1 | inactive | 4.7 | 66.6 | 315 | Active | 
4 | CCCCCCCCCCCCCCn1cnc2c(-n3cncn3)ncnc21 | inactive |  |  |  | inactive | 
5 | Fc1cccc(Cn2cnc3c2ncn2cnnc32)c1 | inactive |  |  |  | inactive | 
6 | CCCCCCCCCCn1cnc2c(-n3cccn3)ncnc21 | inactive | 3.6 | 66.5 | 241 | Active | 
7 | Fc1ccc(Cn2cnc3c2ncn2cnnc32)cc1 | inactive |  |  |  | inactive | 
8 | CCCCCn1cnc2c1ncn1cnnc21 | inactive |  |  |  | Active | 
9 | Fc1cccc(Cn2cnc3c(-n4cncn4)ncnc32)c1 | inactive | 8.3 | 45.9 | 384 | Active | 
10 | CCCCCCCCn1cnc2c1ncn1cnnc21 | inactive |  |  |  | Active | 
11 | Clc1ccccc1Cn1cnc2c1ncn1cnnc21 | inactive | 6.1 | 51.9 | 315 | Active | 
12 | Fc1ccccc1Cn1cnc2c1ncn1cnnc21 | inactive |  |  |  | Active | 
13 | CCCCCCCCCCn1cnc2c(-n3cnc(C)c3)ncnc21 | inactive | 2.9 | 67.5 | 196 | Active | 
14 | CCCCCCCCCCn1cnc2c(-n3cncn3)ncnc21 | Active | >25.6 | 23.4 | > 700 | Active | inhibition in vivo at 50 mg/kg (Mus musculus [6]): 70%; TD50 at 1 min [7]: > 1500 mg/kg; ED50 (Mus musculus [8]): 39.4 mg/kg; inhibition in vivo at 50 mg/kg (Mus musculus [9]): 90%; inhibition in vivo at 50 mg/kg (Mus musculus [10]): 20%; Ratio TD50/ED50 (Mus musculus [11]): >38.1; Time (Mus musculus [12]): 1.5 h
15 | CCCCCCCCCCn1cnc2c1ncn1cnnc21 | inactive |  |  |  | inactive | 
16 | CCCCCn1cnc2c(-n3cncn3)ncnc21 | inactive |  |  |  |  | 
17 | Clc1ccccc1Cn1cnc2c(-n3cncn3)ncnc21 | inactive |  |  |  |  | 
18 | COc1ccc(Cn2cnc3c(-n4cncn4)ncnc32)cc1 | inactive |  |  |  | inactive | 
19 | Cc1ccc(Cn2cnc3c(-n4cncn4)ncnc32)cc1 | inactive |  |  |  | inactive | 
20 | NC(=O)N1c2ccccc2C=Cc2ccccc21 [CARBAMAZEPINE] |  | 6.4 | 11.8 |  |  | inhibition in vivo at 50 mg/kg (Mus musculus [6]): 80%; TD50 at 1 min [7]: 329 mg/kg; ED50 (Mus musculus [8]): 27.3 mg/kg; inhibition in vivo at 50 mg/kg (Mus musculus [9]): 100%; inhibition in vivo at 50 mg/kg (Mus musculus [10]): 0%; Ratio TD50/ED50 (Mus musculus [11]): 12

Row | SMILES | Activity (Mus musculus [1]) | Ratio TD50/ED50 (Mus musculus [2]) | ED50 (Mus musculus [3]) [mg/kg] | TD50 at 1 min [4] [mg/kg] | Activity (Mus musculus [5]) | also measured
21 | CCCCCCCn1cnc2c(-n3cncn3)ncnc21 | Active | 3.3 | 31.5 | 105 | Active | 
22 | Cc1cn(-c2ncnc3c2ncn3Cc2ccccc2F)cn1 | inactive |  |  |  | inactive | 
23 | c1ccc(Cn2cnc3c2ncn2cnnc32)cc1 | inactive |  |  |  | Active | 
24 | Clc1cccc(Cn2cnc3c(-n4cncn4)ncnc32)c1 | inactive | 7.5 | 65.4 | 488 | Active | 
25 | CCCCCCn1cnc2c(-n3cncn3)ncnc21 | inactive | 4.8 | 43.9 | 210 | Active | 
26 | Fc1ccccc1Cn1cnc2c(Sc3ncn[nH]3)ncnc21 | inactive |  |  |  | inactive | 
27 | Fc1ccccc1Cn1cnc2c(-n3cncn3)ncnc21 | Active | 15 | 29.9 | 449 | Active | 
28 | CCCCCCCCCCn1cnc2c(-n3ccnc3)ncnc21 | inactive |  |  |  | Active | 
29 | COc1ccc(Cn2cnc3c2ncn2cnnc32)cc1 | inactive |  |  |  | inactive | 
30 | Clc1ccc(Cn2cnc3c(-n4cncn4)ncnc32)cc1 | inactive |  |  |  | inactive | 
31 | Fc1ccccc1Cn1cnc2c(-n3cccn3)ncnc21 | inactive |  |  |  | Active | 
32 | Fc1ccccc1Cn1cnc2c(-n3ccnc3)ncnc21 | inactive | 1.8 | 61.4 | 115 | Active | 
33 | CCCCCCn1cnc2c1ncn1cnnc21 | inactive | 2 | 51.2 | 102 | Active | 
34 | CCCCCCCCCCn1cnc2c(Sc3ncn[nH]3)ncnc21 | inactive |  |  |  | inactive | 
35 | CCCCCCCn1cnc2c1ncn1cnnc21 | inactive |  |  |  | Active | 
36 | Clc1cccc(Cn2cnc3c2ncn2cnnc32)c1 | inactive |  |  |  | inactive | 
37 | Clc1ccc(Cn2cnc3c2ncn2cnnc32)cc1 | inactive |  |  |  | inactive | 
38 | Cc1ccc(Cn2cnc3c2ncn2cnnc32)cc1 | inactive |  |  |  | inactive | 
39 | Fc1ccc(Cn2cnc3c(-n4cncn4)ncnc32)cc1 | inactive |  |  |  | inactive | 
40 | CCCCCCCCCCCCn1cnc2c(-n3cncn3)ncnc21 | inactive |  |  |  |  | 

From ChEMBL document CHEMBL3351748, “Synthesis and anticonvulsant activity of novel purine derivatives” (Eur J Med Chem, 2014)
